Measurements as given in ChEMBL document CHEMBL1135742, “Modification of the structure of a metallopeptide: synthesis and biological evaluation of (111)In-labeled DOTA-conjugated rhenium-cyclized alpha-MSH analogues” (J Med Chem, 2002).

Experiments:
Assay type in all cases: functional, organism-based
Mus musculus [1] = species on record: Mus musculus; experiment: Uptake of [111In]-labeled compound in blood at 2 hr pi in the presence of […]
Procedure, shortened: (§1)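 C57 BL/6 female mice, 7–8 weeks old, inoculated s.c. in right flank with 1×10^6 B16/F1 melanoma cells. Used 9–10 days later at tumor weight ~500 mg. […] HPLC-purified 111In-DOTA peptide (neutral pH) given via tail vein, with or without […]. Killed 2 h pi. Tissues weighed and gamma-counted. Uptake expressed as % ID/g.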

Mus musculus [2] = species on record: Mus musculus; experiment: Uptake of [111In]-labeled compound in spleen at 2 hr pi in the presence of 10 mg NDP; procedure, shortened: as §1
Mus musculus [3] = species on record: Mus musculus; experiment: Uptake of [111In]-labeled compound in kidney at 2 hr pi in the absence of […]; procedure, shortened: as §1
Mus musculus [4] = species on record: Mus musculus; experiment: Uptake of [111In]-labeled compound in lung at 2 hr pi in the absence of […]; procedure, shortened: as §1
Mus musculus [5] = species on record: Mus musculus; experiment: Uptake of [111In]-labeled compound in pancreas at 2 hr pi in the presence of 10 mg NDP; procedure, shortened: as §1
Mus musculus [6] = species on record: Mus musculus; experiment: Uptake of [111In]-labeled compound in lung at 2 hr pi in the presence of […]; procedure, shortened: as §1
Mus musculus [7] = species on record: Mus musculus; experiment: Uptake of [111In]-labeled compound in liver at 2 hr pi in the presence of […]; procedure, shortened: as §1
Mus musculus [8] = species on record: Mus musculus; experiment: Uptake of [111In]-labeled compound in tumor at 2 hr pi in the presence of 10 mg NDP; procedure, shortened: as §1

Work on DOTA-ReCCEHdFRWCRPV-NH2 yielded an ID/g (Mus musculus [1]) of 0.27%, an ID/g (Mus musculus [2]) of 0.47% and an ID/g (Mus musculus [3]) of 8.72%. For the same substance, the ID/g (Mus musculus [4]) was 0.3%, the ID/g (Mus musculus [5]) was 0.11% and the ID/g (Mus musculus [6]) was 0.44%. The ID/g (Mus musculus [7]) was 1.61% and the ID/g (Mus musculus [8]) was 1.95%.
